Source: ChEMBL document CHEMBL1124253, “(8 beta)-Ergoline-8-carboxylic acid cycloalkyl esters as serotonin antagonists: structure-activity study” (J Med Chem, 1988)

Target: Serotonin 2 (5-HT2) receptor (Rattus norvegicus) (UniProt P30994+P08909+P14842)
Assay: Binding affinity to the 5-hydroxytryptamine 2 receptor assayed by antagonism of serotonin-induced contractions in the rat jugular vein
How it was run: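 Jugular vein rings mounted in organ baths of modified Krebs solution and equilibrated 1–2 h. Control cumulative serotonin contraction curves were run, then tissues were incubated 1 h with antagonist and serotonin curves were repeated. For each antagonist concentration, K_B = [B]/(dose ratio − 1), where dose ratio = agonist ED50 with antagonist / control ED50. Values reported as −log K_B.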

Chain of Serotonin 2 (5-HT2) receptor (Rattus norvegicus) (P08909 whole entry, looked up): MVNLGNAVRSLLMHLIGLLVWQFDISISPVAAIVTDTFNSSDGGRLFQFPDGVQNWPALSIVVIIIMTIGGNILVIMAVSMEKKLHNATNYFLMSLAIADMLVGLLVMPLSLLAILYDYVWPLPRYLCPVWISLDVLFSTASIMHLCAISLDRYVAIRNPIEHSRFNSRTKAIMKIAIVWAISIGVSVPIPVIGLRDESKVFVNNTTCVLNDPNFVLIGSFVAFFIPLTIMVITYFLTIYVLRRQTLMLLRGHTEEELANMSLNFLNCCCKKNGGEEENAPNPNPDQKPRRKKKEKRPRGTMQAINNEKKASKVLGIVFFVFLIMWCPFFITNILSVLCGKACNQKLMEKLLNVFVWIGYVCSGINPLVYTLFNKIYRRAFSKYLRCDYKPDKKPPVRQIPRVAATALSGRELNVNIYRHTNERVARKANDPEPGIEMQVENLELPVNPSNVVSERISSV
Chain of Serotonin 2 (5-HT2) receptor (Rattus norvegicus) (P14842 whole entry, looked up): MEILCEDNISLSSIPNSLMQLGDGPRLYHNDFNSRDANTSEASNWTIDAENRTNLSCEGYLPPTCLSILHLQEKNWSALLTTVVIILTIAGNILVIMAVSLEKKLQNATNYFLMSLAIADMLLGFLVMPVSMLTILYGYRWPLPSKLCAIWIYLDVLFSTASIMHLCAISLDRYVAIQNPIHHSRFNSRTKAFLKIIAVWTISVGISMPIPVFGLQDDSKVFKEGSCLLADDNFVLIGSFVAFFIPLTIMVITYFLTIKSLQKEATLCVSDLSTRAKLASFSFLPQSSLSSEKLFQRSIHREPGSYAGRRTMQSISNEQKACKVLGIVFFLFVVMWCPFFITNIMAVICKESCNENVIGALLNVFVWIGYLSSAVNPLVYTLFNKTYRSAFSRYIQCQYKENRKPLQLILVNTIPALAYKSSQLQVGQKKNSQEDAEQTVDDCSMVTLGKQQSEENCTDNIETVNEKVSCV
Chain of Serotonin 2 (5-HT2) receptor (Rattus norvegicus) (P30994 whole entry, looked up): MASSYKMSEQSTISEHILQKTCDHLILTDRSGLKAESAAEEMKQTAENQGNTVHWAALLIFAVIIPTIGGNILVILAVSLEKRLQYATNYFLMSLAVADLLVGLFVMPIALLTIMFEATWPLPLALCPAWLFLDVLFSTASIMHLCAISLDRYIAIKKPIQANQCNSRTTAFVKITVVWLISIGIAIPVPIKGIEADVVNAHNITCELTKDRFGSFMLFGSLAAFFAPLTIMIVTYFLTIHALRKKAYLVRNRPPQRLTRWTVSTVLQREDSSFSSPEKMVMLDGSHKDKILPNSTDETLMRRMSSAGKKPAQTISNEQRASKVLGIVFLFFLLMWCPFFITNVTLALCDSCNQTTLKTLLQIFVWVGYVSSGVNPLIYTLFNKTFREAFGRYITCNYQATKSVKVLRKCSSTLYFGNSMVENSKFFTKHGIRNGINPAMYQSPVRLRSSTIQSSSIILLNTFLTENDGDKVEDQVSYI

SMILES | -Log KB
CC(O)C(C)OC(=O)[C@@H]1CC2c3cccc4c3c(cn4C(C)C)CC2N(C)C1 (some centres not stated) | 10.3
CC(C)n1cc2c3c(cccc31)C1C[C@@H](C(=O)OC3CCC3)CN(C)C1C2 (some centres not stated) | 8.22
CC(C)n1cc2c3c(cccc31)C1C[C@@H](C(=O)O[C@H]3CC[C@@H](C)CC3)CN(C)C1C2 (some centres not stated) | 7.69
CC(C)n1cc2c3c(cccc31)C1C[C@@H](C(=O)OC3CCCCCC3)CN(C)C1C2 (some centres not stated) | 7.73
CC(C)n1cc2c3c(cccc31)C1C[C@@H](C(=O)OC3CCCCC3)CNC1C2 (some centres not stated) | < 6
CN1C[C@H](C(=O)OC2CCCCC2)CC2c3cccc4[nH]cc(c34)CC21 (some centres not stated) | 8.05
CN1C[C@H](C(=O)OC2CCCCC2)CC2c3cccc4c3c(cn4Cc3ccccc3)CC21 (some centres not stated) | 6.52
CC(C)n1cc2c3c(cccc31)C1C[C@@H](C(=O)OC3CCOCC3)CN(C)C1C2 (some centres not stated) | 9.86
CC(C)n1cc2c3c(cccc31)C1C[C@@H](C(=O)OC3CCCCC3)CN(C)C1C2 (some centres not stated) | 8.67
CCCCN1C[C@H](C(=O)OC2CCCCC2)CC2c3cccc4c3c(cn4C(C)C)CC21 (some centres not stated) | 7.4
CCC(CC)n1cc2c3c(cccc31)C1C[C@@H](C(=O)OC3CCCCC3)CN(C)C1C2 (some centres not stated) | 7.31
CC(C)n1cc2c3c(cccc31)C1C[C@@H](C(=O)OC3CCC(O)CC3)CN(C)C1C2 (some centres not stated) | 10.2
CCN1C[C@H](C(=O)OC2CCCCC2)CC2c3cccc4c3c(cn4C(C)C)CC21 (some centres not stated) | 7.81
CN1C[C@H](C(=O)OC2CCCCC2)CC2c3cccc4c3c(cn4C)CC21 (some centres not stated) | 8.12
CC(C)n1cc2c3c(cccc31)C1C[C@@H](C(=O)OC3CCC(=O)CC3)CN(C)C1C2 (some centres not stated) | 10
CC(C)n1cc2c3c(cccc31)C1C[C@@H](C(=O)OC3CCCCC3=O)CN(C)C1C2 (some centres not stated) | 9.31
CCCN1C[C@H](C(=O)OC2CCCCC2)CC2c3cccc4c3c(cn4C(C)C)CC21 (some centres not stated) | 7.07
CC(C)N1C[C@H](C(=O)OC2CCCCC2)CC2c3cccc4c3c(cn4C(C)C)CC21 (some centres not stated) | 6.42
CC1CCCC(C)C1OC(=O)[C@@H]1CC2c3cccc4c3c(cn4C(C)C)CC2N(C)C1 (some centres not stated) | 7.32
CC(C)n1cc2c3c(cccc31)C1C[C@@H](C(=O)O[C@H]3CC[C@H](C)CC3)CN(C)C1C2 (some centres not stated) | 7.21
CC(C)n1cc2c3c(cccc31)C1C[C@@H](C(=O)OC3CCCCC3O)CN(C)C1C2 (some centres not stated) | 9.47
CC(C)n1cc2c3c(cccc31)C1C[C@@H](C(=O)OC3CCCC3)CN(C)C1C2 (some centres not stated) | 8.91
